# Results taken from publication PMC11362645 (International Journal for Parasitology: Parasites and …, 2024).
# Marks after values point to notes of the source that are not given here.
# Experiments:
# [1] = In vitro MTT cytotoxicity assay on MDBK cells; format: cell-based, bovine; conditions: bovine, MDBK cells (NBL-1 strain)
# How it was run: (§1)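 MDBK cells (NBL-1) were kept in MEM with 10% FBS and penicillin/streptomycin at 37 °C, 5% CO2, and passaged with Accutase at ~70% confluence. Cells were seeded at 2×10^4/well and grown 24 h. Test compound was added at final 0.1, 1, 10, 50 or 100 μM, with a DMSO solvent control, for 24 h. MTT was added for 2 h, formazan dissolved in 99% isopropanol, and A562 read. Viability = compound/DMSO ×100. Maximum non-toxic concentration = highest concentration with no significant viability effect. Three repeats.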
# [2] = system: Madin-Darby bovine kidney (MDBK) cells; assay: In vitro MTT cytotoxicity assay on MDBK cells; format: cell-based; conditions: MDBK cells; for Maximum non-toxic concentration: highest concentration with no significant effect on cell viability; for Concentration that significantly reduced the viability of MDBK cells / Average cell viability (%): 24 h, MTT
# How it was run: as §1
# E. tenella sporozoites = assay: In vitro viability assay for E. tenella sporozoites; format: cell-based, Eimeria tenella; conditions: for Sporozoite viability: 24 h, DMSO-treated group = 100%; for Potency of anti-parasitical effect against Eimeria parasites (category by IC50): criteria of Isah et al., 2016: high, moderate, low/no potency
# How it was run: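 E. tenella OPU strain oocysts were sporulated in ~0.1% potassium dichromate at 28 °C and hypochlorite-treated. Sporocysts were excysted for 1–2 h at 41 °C in HBSS with 1% taurodeoxycholic acid and 0.25% trypsin. Sporozoites at 5×10^6/ml in phenol-red-free RPMI 1640 with antibiotics got test compound (screen 100 μM; IC50 range 1–100 μM) for 24 h at 37 °C, 5% CO2. Cell Count Reagent SF was then added for 3 h. Viability was expressed relative to DMSO = 100%.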
# [3] = commercially available pure compounds at 100 μM
SMILES,"viability at 24 h, 0.1 µM [1] [%]","viability at 24 h, 1 µM [1] [%]","viability at 24 h, 10 µM [1] [%]","viability at 24 h, 50 µM [1] [%]","viability at 24 h, 100 µM [1] [%]",Maximum non-toxic concentration [2] [µM],Concentration that significantly reduced the viability of MDBK cells [2],Sporozoite viability (E. tenella sporozoites; [3]),Average cell viability (%) ([2]; 0.1 μM),Average cell viability (%) ([2]; 1 μM),Average cell viability (%) ([2]; 10 μM),Average cell viability (%) ([2]; 50 μM),Average cell viability (%) ([2]; 100 μM),Sporozoite viability (E. tenella sporozoites; natural components at 100 μM),Potency of anti-parasitical effect against Eimeria parasites (category by IC50) (E. tenella sporozoites)
"Oc1cc(O)cc(/C=C/c2ccccc2)c1 [Component A-5, Pinosylvin]",103,102,103,110,106,100,,,,,,,,,
"CC[C@@H](C(=O)[C@@H](C)[C@@H](O)[C@H](C)CCc1ccc(C)c(O)c1C(=O)O)[C@H]1O[C@](CC)([C@H]2CC[C@](O)(CC)[C@H](C)O2)C[C@@H]1C [lasalocid, reference compound]",107,110,54.3,1.1,0.4,1,higher than 10 μM,,,,,,,,
"COc1cc(C)cc(O)c1 [Component H-1, 3-Methoxy-5-methylphenol]",106,109,106,113,112,100,,,,,,,,,
"C[C@H]1[C@H](C)CC[C@]2(C)CC[C@]3(C)C(=CC[C@@H]4[C@@]5(C)CC[C@H](O)C(C)(C)[C@@H]5CC[C@]43C)[C@H]12 [α-amyrin, reference compound]",,,,,,,,did not significantly reduce,,,,,,,
"Oc1cc(O)c2c(c1)OC(c1ccc(O)c(O)c1)C(O)C2 (stereo not shown) [E−2, Catechin]",,,,,,100,,,101.1,102.5,109.8,104.9%,114.0%,,
"OC[C@H]1O[C@@H](Oc2ccc(O)cc2)[C@H](O)[C@@H](O)[C@@H]1O [E−1, Arbutin]",83.1,86.4,87.1,108,102,100,,,,,,,,,
"Oc1cc(O)c2c(c1)O[C@H](c1ccc(O)c(O)c1)[C@H](O)C2 [Component A-3, Epicatechin]",103,91,92.3,109,108,100,,,,,,,,,
"CC1(C)CC[C@]2(C)CC[C@]3(C)C(=CC[C@@H]4[C@@]5(C)CC[C@H](O)C(C)(C)[C@@H]5CC[C@]43C)[C@@H]2C1 [Component C-1, β-Amyrin]",78.1,82.6,88.6,87.7,82.4,100,,,,,,,,no significant effect,
"COc1cc(CCc2ccccc2O)cc(OC)c1O [Component A-2, 4,2′-Dihydroxy-3,5-dimethoxydihydrostilbene]",,,,,,100,,,98.7,105.9,107.0,103.4%,107.3%,,
"O=c1c(O[C@@H]2O[C@H](CO)[C@@H](O)[C@H](O)[C@H]2O)c(-c2ccc(O)c(O)c2)oc2cc(O)cc(O)c12 [Component A-4, Isoquercitrin]",98,110,104,109,104,100,,,,,,,,,
"C[C@H]1[C@H](C)CC[C@]2(CO)CC[C@]3(C)C(=CC[C@@H]4[C@@]5(C)CC[C@H](O)C(C)(C)[C@@H]5CC[C@]43C)[C@H]12 [Component B-1, Uvaol]",95.6,99.9,110,55.9,36.2,10,,,,,,,,,
"O=C(CCc1ccc(O)cc1)c1c(O)cc(O)cc1O[C@@H]1O[C@H](CO)[C@@H](O)[C@H](O)[C@H]1O [Component C-7, Phlorhizin]",,,,,,100,,,87.9,90.9,98.2,95.8%,107.4%,,
"Oc1cc(O)c2c(c1)O[C@H](c1cc(O)c(O)c(O)c1)[C@@H](O)C2 [Component F-1, Gallocatechin]",80.8,81.4,93.9,92.6,85.2,100,,,,,,,,,
"O=C(CCc1ccc(O)cc1)c1c(O)cc(O[C@@H]2O[C@H](CO)[C@@H](O)[C@H](O)[C@H]2O)cc1O [Component C-6, Trilobatin]",,,,,,100,,,89.1,90.7,91.4,92.9%,93.6%,,
"COC1OC(CO)C(O)C(O)C1O (stereo not drawn) [Component F-2, β-Methylglucoside]",,,,,,100,,,99.2,102.1,104.6,102.0%,104.9%,,
"COc1ccc(-c2cc(=O)c3c(O)c(C)c(OC)cc3o2)cc1 [Component C-2, 8-Demethyleucalyptin]",,,,,,10,,,97.8,92.5,98.7,85.2* %,80.8* %,,
"O=c1c(O[C@@H]2O[C@@H](CO)[C@H](O)[C@H]2O)c(-c2ccc(O)c(O)c2)oc2cc(O)cc(O)c12 [Component G-1, Avicularin]",94.6,96.9,88.5,104,89.5,100,,,,,,,,,
"O=C1C[C@@H](c2ccc(O)cc2)Oc2cc(O)cc(O)c21 [Component D-1, Naringenin]",92.2,97.3,99.3,109,107,100,,,,,,,,,
"C[C@@H]1O[C@@H](O[C@H]2[C@H](O)[C@@H](O)[C@H](OC[C@H]3O[C@@H](OC(=O)[C@]45CCC(C)(C)C[C@H]4C4=CC[C@@H]6[C@@]7(C)CC[C@H](O[C@@H]8OC[C@H](O)[C@H](O)[C@H]8O[C@@H]8O[C@H](CO)[C@@H](O)[C@H](O)[C@H]8O)[C@@](C)(CO)[C@@H]7CC[C@@]6(C)[C@]4(C)CC5)[C@H](O)[C@@H](O)[C@@H]3O)O[C@@H]2CO)[C@H](O)[C@H](O)[C@H]1O [Component I-1, Cauloside G]",,,,,,100,,,100.7,103.3,103.7,97.0%,89.4%,,
"Cc1cc(O)cc(O)c1 [Component H-2, 5-Methylbenzene-1,3-diol]",92,95.3,94.8,93.4,93.3,100,,,,,,,,,
"CC1(C)CC[C@]2(C)CC[C@]3(C)C(=CC[C@@H]4[C@@]5(C)CC[C@H](O)C(C)(C)[C@@H]5CC[C@]43C)[C@@H]2C1 [β-amyrin, reference compound]",,,,,,,,did not significantly reduce,,,,,,,
"CC1(C)CC[C@]2(C(=O)O)CC[C@]3(C)C(=CC[C@@H]4[C@@]5(C)CC[C@H](O)C(C)(C)[C@@H]5CC[C@]43C)[C@@H]2C1 [Component C-5, Oleanolic acid]",99.9,99.2,102,105,16.2,50,100 µM,,,,,,,,high potency
"C[C@H]1[C@H](C)CC[C@]2(C(=O)O)CC[C@]3(C)C(=CC[C@@H]4[C@@]5(C)CC[C@H](O)C(C)(C)[C@@H]5CC[C@]43C)[C@H]12 [Component D-3, Ursolic acid]",92.9,86.4,105,-13.1,-14.2,10,,,,,,,,,low/no potency
